Arrestin-AP2 inh = inhibitors of beta-arrestin/AP2 binding, primary screen, biochemical, GPCR trafficking, flow cytometry; FITC-arrestin peptide / GST-AP2 beads; AP2 beta2 appendage carries R879A mutation; inhibition, % at 10 µM; 0.31% of 340,000 active; AID 504490, 2011;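 active = inhibition above a set limit, near 3 SD of compounds lacking own fluorescence, cut at about 54% in these data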
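System: GST-AP2 R879A glutathione beads; medium: PBS, Tween 20 0.05%, BSA 0.1%; reagent: fluorescein-tagged arrestin peptide at 50 nM final; schedule: pre-incubation 12 min, peptide binding 1 h, room temperature; detection: flow cytometry, FL1 (488/535 nm); read-out: inhibition as reduced fluorescein signal on beads, percent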
MEKK2mut PB1 HTS = MEK5 binding signal on mutant MEKK2 PB1, primary screen, biochemical, multiplex bead flow cytometry, Alexa488-MEK5; Alexa488-MEK5 binding to MEKK2 mutant; percent response, % at 10 µM; 0.35% of 290,000 active; AID 1530, 2009; in the data active = percent response above about 24%, passing the limit was not always enough
MEKK3 PB1 HTS = modulators of MEKK3-MEK5 PB1 binding, primary screen, biochemical, wildtype MEKK3, multiplex bead flow cytometry, Alexa488-MEK5. bead-based flow cytometry, Alexa488-MEK5 binding to MEKK3; actives lie on both sides; 0 = blocked by unlabeled MEK5, 100 = vehicle. binding response (% of control), % at 10 µM. 1.4% of 290,000 active. AID 1529, 2009;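 active = binding response more than 3 SD above or below the average of its plate-row segment, actives on both sides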;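 also: Alexa488 bead fluorescence after subtracting the streptavidin-only scavenger bead signal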
Target sequence (Q99759 whole entry, looked up): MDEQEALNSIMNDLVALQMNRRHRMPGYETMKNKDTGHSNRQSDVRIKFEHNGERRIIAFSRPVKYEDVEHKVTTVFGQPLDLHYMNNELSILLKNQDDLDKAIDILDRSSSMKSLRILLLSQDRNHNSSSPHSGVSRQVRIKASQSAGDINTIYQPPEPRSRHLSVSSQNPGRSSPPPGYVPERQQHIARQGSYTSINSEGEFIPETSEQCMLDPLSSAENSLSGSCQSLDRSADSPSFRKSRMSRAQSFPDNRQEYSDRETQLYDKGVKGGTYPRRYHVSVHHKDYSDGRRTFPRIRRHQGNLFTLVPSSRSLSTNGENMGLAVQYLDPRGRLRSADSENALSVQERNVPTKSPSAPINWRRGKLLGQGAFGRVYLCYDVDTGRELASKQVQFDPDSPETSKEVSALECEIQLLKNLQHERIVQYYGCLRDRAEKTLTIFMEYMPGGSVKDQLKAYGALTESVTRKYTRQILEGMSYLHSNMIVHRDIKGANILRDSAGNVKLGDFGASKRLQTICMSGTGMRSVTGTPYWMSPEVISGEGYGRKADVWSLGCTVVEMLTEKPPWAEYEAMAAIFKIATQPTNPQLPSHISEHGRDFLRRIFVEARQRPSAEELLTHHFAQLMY
MEKK2 WT-MEK5 = modulators of MEK5 binding to wildtype MEKK2, primary screen, biochemical, multiplex bead flow cytometry, Alexa488-MEK5; 1.1% of 290,000 active; AID 1531, 2009; Alexa488-MEK5 binding to MEKK2 WT; actives lie on both sides; Mitogen-activated protein kinase kinase kinase 2 (Homo sapiens), Q9Y2U5; binding response (% of control), % at 10 µM; in the data active = binding response below about 67% or above about 130%
MEKK2wt confirm = modulators of MEK5 binding to wildtype MEKK2, confirmation, biochemical, single concentration, multiplex bead flow cytometry; shares compounds with MEKK3 PB1 HTS; Alexa488-MEK5 binding to MEKK2 WT; actives lie on both sides; binding response (% of control), % at 10 µM; 2.4% of 5,900 active; AID 1892, 2009; in the data active = binding response below about 16% or above about 210%; inactive = in between
MEKK2mut confirm = mutant MEKK2 PB1-MEK5 binding signal retest – biochemical, single concentration, multiplex bead flow cytometry, confirmation. shares compounds with MEKK3 PB1 HTS. Alexa488-MEK5 binding to MEKK2 mutant. percent response, % at 10 µM. 2% of 5,900 active; in the data active = percent response mostly above about 71%, no sharp cut-off; inactive = mostly below about 38%;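 also: higher means compound restores mutant binding toward wildtype level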
MEKK3-MEK5 inh = MEKK3 wild-type PB1 binding to MEK5, inhibitors, confirmation, biochemical, bead multiplex flow cytometry, single concentration, wildtype. 1.8% of 5,900 active. binding response (% of control), % at 10 µM. shares compounds with MEKK3 PB1 HTS. AID 1894, 2009. Alexa488-MEK5 binding to MEKK3; hits give low values;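 active = binding response below 72% of control, or above a set upper limit, though filed actives all read lower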;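 also: lower values mean stronger disruption of MEK5 binding to MEKK3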
Numbers stand for hits; – = inactive; · = no result shown; [ ] = remark or other dose. Rows were chosen to be rich in hits. Some 2.3% of all compounds tested hit in one or more screens of this group.

SMILES	Arrestin-AP2 inh	MEKK2mut PB1 HTS	MEKK3 PB1 HTS	MEKK2 WT-MEK5	MEKK2wt confirm	MEKK2mut confirm	MEKK3-MEK5 inh
Cc1cc(NC(=O)Nc2cc(F)ccc2F)no1	–	–	–	–	·	·	·
CCOC(=O)C(=O)Nc1cc(C)nn1-c1nc2ccccc2[nH]1	–	–	–	–	·	·	·
Cc1ccc(C)c(NC(=O)c2ccccc2C(=O)c2ccccc2)c1	·	–	–	–	·	·	·
CCOc1ccccc1CN1CCNC(=O)C1CC(=O)NCCC1=CCCCC1 (stereo not given)	–	24	–	–	–	–	–
COc1ccc(NC(=O)CCSCCC(=O)Nc2ccc(OC)cc2OC)c(OC)c1	–	–	137	–	–	–	–
COc1ccc(CCNC(=S)Nc2ccc(C(C)C)cc2)cc1	–	–	134.0	–	–	–	–
CCN(CC)c1ccc(C=Nc2cc(C)ccc2C)c(O)c1	–	–	–	–	·	·	·
CS(=O)(=O)c1cccc(-c2nnc(NC(=O)CCS(=O)(=O)c3ccccc3)o2)c1	–	·	·	·	·	·	·
COc1ccccc1/C=C1\CCCC2=C1Nc1nnnn1C2c1ccccc1OC (stereo not given)	–	–	–	–	·	·	·
O=C(CSc1nnc(-c2cccnc2)s1)Nc1ccnc2ccccc12	–	–	–	–	·	·	·
CN(C)c1ccc(/C=C(\C#N)C(=O)Nc2nc3c(s2)CCN(Cc2ccccc2)C3)cc1	–	–	–	71.0[inhibitor]	–	–	–
CCOC(=O)N1CCN(C(=O)CSCc2ccc(C)cc2)CC1	–	–	–	–	·	·	·
Clc1ccccc1-c1csc(Nc2cccnc2)n1	–	–	47[inhibitor]	–	–	–	–
CNC(=O)c1ccccc1NC(=O)C1CC(=O)N(C(C)C)C1 (stereo not given)	–	–	–	–	·	·	·
CC(C)(C)c1ccc(S(=O)(=O)n2c(CN3CCOCC3)nc3ccccc32)cc1	–	–	125	–	–	–	–
CCN1CCc2c(sc(NC(=O)c3cc4ccccc4cc3OC)c2C(N)=O)C1	–	26	–	149	–	–	–
CCCN1CCN(CCCNC(=O)CCn2nc(-c3ccccc3)ccc2=O)CC1	–	–	–	–	·	·	·
CCOC(=O)CNC(=O)C1CCN(S(=O)(=O)c2ccc(-c3nn[nH]n3)cc2)CC1	–	–	–	–	·	·	·
COC(=O)c1sccc1NC(=O)c1ccc(C)o1	–	–	0.0[inhibitor]	-1.0[inhibitor]	–	–	–
COc1cc(Cl)c(C)cc1NC(=O)c1cc(S(=O)(=O)N(C)C)ccc1N1CCCC1	–	–	148	–	–	–	–
CC(C)CC(=O)/C(=C/c1ccc(N(C)C)cc1)n1cncn1	–	–	69.0[inhibitor]	37.0[inhibitor]	–	–	–
COc1ccc(NC(=O)COC(=O)[C@@H](NC(=O)c2c(F)cccc2F)C(C)C)cc1	–	–	–	–	·	·	·
O=C(NCCCCc1ccccc1)C1CC(c2ccccc2C(F)(F)F)=NO1 (stereo not given)	–	–	–	–	·	·	·
Cc1nc2c(-c3ccc(F)cc3)c(C)nn2c(C)c1CCC(=O)Nc1ccccc1F	–	–	45.0[inhibitor]	–	–	–	–
O=C(CN1CC(=O)Nc2ccccc21)NCCc1ccc(Cl)cc1Cl	–	–	–	–	·	·	·
Cc1[nH]c2ccccc2c1N=Nc1cccc(C(=O)O)c1	–	–	68.0[inhibitor]	–	–	–	–
O=C1NC[C@H](c2ccccc2)N(CCc2cccc(F)c2)C1=O	·	–	79.0[inhibitor]	–	–	–	–
NC(=S)N1CCCc2ccccc21	–	–	–	–	·	·	·
COc1ccc(/C=N/NC(=O)CCc2n[nH]c(=O)[nH]c2=O)cc1OC	–	–	129	–	–	–	–

Compound activity deposited in PubChem by NMMLSC.
